# Results reported in ChEMBL document CHEMBL3526048, “In vitro metabolism of rivoglitazone, a novel peroxisome proliferator-activated receptor γ agonist, in rat, monkey, and human liver microsomes and freshly isolated hepatocytes” (Drug Metab Dispos, 2011).
# Legend:
# Hepatocyte [1] = experiment: Drug level in rat hepatocytes treated with [14C]-rivoglitazone at 30 uM after 3 hrs by radio-HPLC/LC-MS/MS analysis; assay type: ADME, cell-based
# [2] = Retention time of the compound by LC-MS/MS analysis; assay type: physicochemical
# Method in brief: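 LC-MS/MS used a YMC-Pack ODS-A column (1.5 × 150 mm, 5 μm) at 30°C, 0.1 ml/min. Mobile phase was water and acetonitrile, each with 0.01% TFA. Gradient: 12→60% B over 30 min, →90% B over 5 min, hold 5 min. Detection was UV 220 nm with positive ESI Q-TOF (capillary 3300 V, cone 45 V), collision energy 20 eV and xenon as collision gas.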
# Hepatocyte [3] = experiment: Drug level in human hepatocytes treated with [14C]-rivoglitazone at 30 uM after 3 hrs by radio-HPLC/LC-MS/MS analysis; assay type: ADME, cell-based
# Method in brief: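 Freshly isolated hepatocytes were suspended in HBSS at 2×10^6 viable cells/ml; trypan-blue viability was rat 88%, monkey 91 and 94%, human 66, 73 and 81%. Donors were rat (7 weeks, 170 g) and two male cynomolgus monkeys. Cells were incubated with [¹⁴C]rivoglitazone (30 μM) for 3 h at 37°C under 95% O₂/5% CO₂. Acetonitrile stop, sonication, samples pooled per species, supernatant analysed by radio-HPLC and LC-MS.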
# [4] = Drug level in monkey hepatocytes treated with [14C]-rivoglitazone at 30 uM after 3 hrs by radio-HPLC/LC-MS/MS analysis; conditions: cynomolgus monkey
# [5] = Drug level in cynomolgus monkey liver microsomes treated with [14C]-rivoglitazone at 20 uM after 2 to 4 hrs by radio-HPLC/LC-MS/MS analysis in presence of NADPH-generating system/SAM and UDPGA/SAM; assay type: ADME, Macaca fascicularis
# Liver microsome [6] = experiment: Drug level in Sprague-Dawley rat liver microsomes treated with [14C]-rivoglitazone at 20 uM after 2 to 4 hrs by radio-HPLC/LC-MS/MS analysis in presence of NADPH-generating system/SAM and UDPGA/SAM; assay type: ADME
# Liver microsome [7] = experiment: Drug level in human liver microsomes treated with [14C]-rivoglitazone at 20 uM after 2 to 4 hrs by radio-HPLC/LC-MS/MS analysis in presence of NADPH-generating system/SAM and UDPGA/SAM; assay type: ADME
# Hepatocyte [8] = experiment: Drug level in rat hepatocytes treated with [14C]-rivoglitazone at 30 uM after 3 hrs by radio-HPLC/LC-MS/MS analysis in presence of NADPH-generating system/SAM; assay type: ADME, cell-based
# Hepatocyte [9] = experiment: Drug level in human hepatocytes treated with [14C]-rivoglitazone at 30 uM after 3 hrs by radio-HPLC/LC-MS/MS analysis in presence of NADPH-generating system/SAM; assay type: ADME, cell-based
# Liver microsome [10] = experiment: Drug level in Sprague-Dawley rat liver microsomes treated with [14C]-rivoglitazone at 20 uM after 2 hrs by radio-HPLC/LC-MS/MS analysis in presence of NADPH-generating system/SAM; assay type: ADME
# Method in brief: (§1)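 Pooled male liver microsomes (1 mg/ml protein; rat from 94 Sprague-Dawley, monkey from 8 cynomolgus, human from 23 donors) were incubated with [¹⁴C]rivoglitazone (20 μM). Buffer: 10 mM potassium phosphate (pH 7.4). Cofactors: NADPH-generating system (2 mM NADP⁺, 20 mM G6P, 2 U/ml G6PDH, 10 mM MgCl₂), with or without 2 mM SAM. Incubation 2 h at 37°C with shaking; controls lacked NADPH system and SAM alone. Acetonitrile stop, radio-HPLC plus LC-MS.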
# [11] = Drug level in cynomolgus monkey liver microsomes treated with [14C]-rivoglitazone at 20 uM after 2 hrs by radio-HPLC/LC-MS/MS analysis in presence of NADPH-generating system/SAM; assay type: ADME, Macaca fascicularis; method in brief: as §1
# Liver microsome [12] = experiment: Drug level in human liver microsomes treated with [14C]-rivoglitazone at 20 uM after 2 hrs by radio-HPLC/LC-MS/MS analysis in presence of NADPH-generating system/SAM; assay type: ADME; method in brief: as §1
# [13] = tested on: Hepatocyte (Macaca fascicularis); experiment: Drug level in monkey hepatocytes treated with [14C]-rivoglitazone at 30 uM after 3 hrs by radio-HPLC/LC-MS/MS analysis in presence of NADPH-generating system/SAM; conditions: cynomolgus monkey
# Hepatocyte [14] = experiment: Drug level in rat hepatocytes treated with [14C]-rivoglitazone at 30 uM after 3 hrs by radio-HPLC/LC-MS/MS analysis in presence of UDPGA and UDPGA/SAM; assay type: ADME, cell-based
# Hepatocyte [15] = experiment: Drug level in human hepatocytes treated with [14C]-rivoglitazone at 30 uM after 3 hrs by radio-HPLC/LC-MS/MS analysis in presence of UDPGA and UDPGA/SAM; assay type: ADME, cell-based
# Liver microsome [16] = experiment: Drug level in Sprague-Dawley rat liver microsomes treated with [14C]-rivoglitazone at 20 uM after 4 hrs by radio-HPLC/LC-MS/MS analysis in presence of UDPGA and UDPGA/SAM; assay type: ADME
# Method in brief: (§2)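 Pooled male liver microsomes (1 mg/ml; rat from 94 Sprague-Dawley, monkey from 8 cynomolgus, human from 23 donors) were pretreated with alamethicin (50 μg/mg protein, 15 min, ice). Incubation with [¹⁴C]rivoglitazone (20 μM) in 100 mM Tris-HCl (pH 7.5), 10 mM MgCl₂, 5 mM UDPGA, with or without 2 mM SAM, 4 h at 37°C. Controls lacked UDPGA and SAM alone. Radio-HPLC and LC-MS analysis.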
# [17] = Drug level in cynomolgus monkey liver microsomes treated with [14C]-rivoglitazone at 20 uM after 4 hrs by radio-HPLC/LC-MS/MS analysis in presence of UDPGA and UDPGA/SAM; assay type: ADME, Macaca fascicularis; method in brief: as §2
# Liver microsome [18] = experiment: Drug level in human liver microsomes treated with [14C]-rivoglitazone at 20 uM after 4 hrs by radio-HPLC/LC-MS/MS analysis in presence of UDPGA and UDPGA/SAM; assay type: ADME; method in brief: as §2
# [19] = biological target: T1, UDP-glucuronosyltransferase 1A3 (Homo sapiens, UniProt P35503); experiment: Activity of human UGT1A3 expressed in microsomes isolated from baculovirus infected insect cell assessed as enzyme-mediated compound formation treated with [14C]-rivoglitazone at 20 uM after 4 hrs by radio-HPLC/LC-MS/MS analysis in presence of NADPH-generating system/SAM; assay type: ADME
# T1 sequence (P35503 whole entry): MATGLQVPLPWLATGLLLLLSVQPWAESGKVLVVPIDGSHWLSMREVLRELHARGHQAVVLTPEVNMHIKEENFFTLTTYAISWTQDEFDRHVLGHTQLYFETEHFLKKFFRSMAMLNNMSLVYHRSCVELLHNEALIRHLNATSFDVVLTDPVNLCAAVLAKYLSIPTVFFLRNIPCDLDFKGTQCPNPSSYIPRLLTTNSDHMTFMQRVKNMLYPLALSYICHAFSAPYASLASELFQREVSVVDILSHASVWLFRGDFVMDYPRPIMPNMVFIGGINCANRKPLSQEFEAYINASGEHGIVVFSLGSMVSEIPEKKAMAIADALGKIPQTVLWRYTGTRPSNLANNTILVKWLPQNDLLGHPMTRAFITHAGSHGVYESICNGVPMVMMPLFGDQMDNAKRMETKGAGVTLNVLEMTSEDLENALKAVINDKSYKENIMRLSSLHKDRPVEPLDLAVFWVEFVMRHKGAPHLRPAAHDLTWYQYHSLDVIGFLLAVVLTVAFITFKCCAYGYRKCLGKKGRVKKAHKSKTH
# [20] = biological target: T2, UDP-glucuronosyltransferase 2B7 (Homo sapiens, UniProt P16662); experiment: Activity of human UGT2B7 expressed in microsomes isolated from baculovirus infected insect cell assessed as enzyme-mediated compound formation treated with [14C]-rivoglitazone at 20 uM after 4 hrs by radio-HPLC/LC-MS/MS analysis in presence of NADPH-generating system/SAM; assay type: ADME
# T2 sequence (P16662 whole entry): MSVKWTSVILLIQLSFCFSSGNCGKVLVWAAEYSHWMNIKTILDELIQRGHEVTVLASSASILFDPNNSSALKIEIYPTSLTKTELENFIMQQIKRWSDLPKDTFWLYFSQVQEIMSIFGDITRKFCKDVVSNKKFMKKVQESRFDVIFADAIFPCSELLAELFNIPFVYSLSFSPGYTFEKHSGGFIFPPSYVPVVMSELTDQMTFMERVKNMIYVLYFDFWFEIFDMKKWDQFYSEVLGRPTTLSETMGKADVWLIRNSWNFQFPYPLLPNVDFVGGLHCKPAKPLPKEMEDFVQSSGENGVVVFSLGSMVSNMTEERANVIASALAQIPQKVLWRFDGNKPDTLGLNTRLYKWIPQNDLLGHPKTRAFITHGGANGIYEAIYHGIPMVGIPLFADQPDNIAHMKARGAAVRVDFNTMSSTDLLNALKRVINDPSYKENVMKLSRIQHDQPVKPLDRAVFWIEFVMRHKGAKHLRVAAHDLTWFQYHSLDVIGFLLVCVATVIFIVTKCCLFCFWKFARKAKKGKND
# [21] = Drug level in monkey hepatocytes treated with [14C]-rivoglitazone at 30 uM after 3 hrs by radio-HPLC/LC-MS/MS analysis in presence of UDPGA and UDPGA/SAM; conditions: cynomolgus monkey
SMILES,Retention_time [2],Drug metabolism (Hepatocyte [14]),Drug metabolism (Hepatocyte [15]),Drug metabolism (Liver microsome [16]),Drug metabolism [17],Drug metabolism (Liver microsome [18]),Drug metabolism [19],Drug metabolism [20],Drug metabolism [21],also measured
Cn1c(COc2ccc(CC3SC(=O)NC3=O)cc2)nc2ccc(OS(=O)(=O)O)cc21 (stereo not drawn),18.9 min,–,–,–,–,–,–,–,–,Drug metabolism (Hepatocyte [1]): metabolite_detected; Drug metabolism (Hepatocyte [3]): metabolite_detected; Drug metabolism [4]: metabolite_detected
COc1ccc2nc(COc3ccc(CC(SC)C(=O)O)cc3)n(C)c2c1 (stereo not drawn),24.2 min,–,–,–,–,–,–,–,–,Drug metabolism [5]: metabolite_detected; Drug metabolism (Liver microsome [6]): metabolite_detected; Drug metabolism (Liver microsome [7]): metabolite_detected
COc1ccc2nc(COc3ccc(CC(SC)C(N)=O)cc3)n(C)c2c1 (stereo not drawn),20.4 min,–,–,–,–,–,–,–,–,Drug metabolism (Hepatocyte [8]): metabolite_detected; Drug metabolism (Hepatocyte [9]): metabolite_detected; Drug metabolism (Liver microsome [10]): metabolite_detected; Drug metabolism [11]: metabolite_detected; Drug metabolism (Liver microsome [12]): metabolite_detected; Drug metabolism [13]: metabolite_detected

# Second part, led by results:
Retention_time [2],Drug metabolism (Hepatocyte [14]),Drug metabolism (Hepatocyte [15]),Drug metabolism (Liver microsome [16]),Drug metabolism [17],Drug metabolism (Liver microsome [18]),Drug metabolism [19],Drug metabolism [20],Drug metabolism [21],SMILES,also measured
17.3 min,metabolite_detected,metabolite_detected,metabolite_detected,metabolite_detected,metabolite_detected,metabolite_detected,metabolite_detected,metabolite_detected,COc1ccc2nc(COc3ccc(CC(SC(=O)N[C@@H]4O[C@H](C(=O)O)[C@@H](O)[C@H](O)[C@H]4O)C(=O)O)cc3)n(C)c2c1 (stereo partly drawn),–
19.8 min,metabolite_detected,metabolite_detected,metabolite_detected,metabolite_detected,metabolite_detected,metabolite_detected,metabolite_detected,metabolite_detected,COc1ccc2nc(COc3ccc(CC4SC(=O)N([C@@H]5O[C@H](C(=O)O)[C@@H](O)[C@H](O)[C@H]5O)C4=O)cc3)n(C)c2c1 (stereo partly drawn),–
